Assay results reported in ChEMBL document CHEMBL3098105, “7,7'-Diazaindirubin--a small molecule inhibitor of casein kinase 2 in vitro and in cells” (Bioorg Med Chem, 2014).

What was measured:
BT-549 = test: Antiproliferative activity against human BT549 cells after 3 days by sulforhodamine B assay; assay type: functional; conditions: BT-549, 72 h
Procedure, shortened: (§1)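 Tested in the NCI 60 cell line panel. GI50 is the concentration giving 50% inhibition of cell growth, and values are the mean of two series of tests.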

IGROV-1 = test: Antiproliferative activity against human IGROV1 cells after 3 days by sulforhodamine B assay; assay type: functional; conditions: IGROV-1, 72 h; procedure, shortened: as §1
U-251 = test: Antiproliferative activity against human U251 cells after 3 days by sulforhodamine B assay; assay type: functional; conditions: U-251, 72 h
SF-268 = test: Antiproliferative activity against human SF268 cells after 3 days by sulforhodamine B assay; assay type: functional; conditions: SF-268, 72 h; procedure, shortened: as §1
NCI-H460 = test: Antiproliferative activity against human NCI-H460 cells after 3 days by sulforhodamine B assay; assay type: functional; conditions: NCI-H460, 72 h; procedure, shortened: as §1
[1] = biological target: Receptor-interacting serine/threonine-protein kinase 2 (Homo sapiens) (UniProt O43353); test: Inhibition of human RIPK2 assessed as residual activity at 1 uM relative to control
NCI-H226 = test: Antiproliferative activity against human NCI-H226 cells after 3 days by sulforhodamine B assay; assay type: functional; conditions: NCI-H226, 72 h; procedure, shortened: as §1
MOLT-4 = test: Antiproliferative activity against human MOLT4 cells after 3 days by sulforhodamine B assay; assay type: functional; conditions: MOLT-4, 72 h; procedure, shortened: as §1
MCF7 = test: Cell cycle arrest in human MCF7 cells assessed as accumulation at S phase at 1 uM after 24 hrs using propidium iodide staining by FACS analysis (reference value: 18.59%); assay type: functional
[2] = biological target: Serine/threonine-protein kinase D1 (Homo sapiens) (UniProt Q15139); test: Inhibition of human PKCmu assessed as residual activity at 1 uM relative to control
[3] = biological target: Serine/threonine-protein kinase 24 (Homo sapiens) (UniProt Q9Y6E0); test: Inhibition of human MST3 assessed as residual activity at 1 uM relative to control
[4] = biological target: SRSF protein kinase 3 (Homo sapiens) (UniProt Q9UPE1); test: Inhibition of human MSSK1 assessed as residual activity at 1 uM relative to control
[5] = biological target: Ribosomal protein S6 kinase alpha-4 (Homo sapiens) (UniProt O75676); test: Inhibition of human MSK2 assessed as residual activity at 1 uM relative to control
[6] = biological target: Ribosomal protein S6 kinase alpha-5 (Homo sapiens) (UniProt O75582); test: Inhibition of human MSK1 assessed as residual activity at 1 uM relative to control
[7] = biological target: Dual specificity mitogen-activated protein kinase kinase 4 (Mus musculus) (UniProt P47809); test: Inhibition of mouse MKK4 assessed as residual activity at 1 uM relative to control
[8] = biological target: Hepatocyte growth factor receptor (Homo sapiens) (UniProt P08581); test: Inhibition of human Met assessed as residual activity at 1 uM relative to control
[9] = biological target: Serine/threonine-protein kinase MARK1 (Homo sapiens) (UniProt Q9P0L2); test: Inhibition of human MARK1 assessed as residual activity at 1 uM relative to control
[10] = biological target: MAP kinase-activated protein kinase 3 (Homo sapiens) (UniProt Q16644); test: Inhibition of human MAPKAP-K3 assessed as residual activity at 1 uM relative to control
[11] = biological target: Tyrosine-protein kinase Lck (Homo sapiens) (UniProt P06239); test: Inhibition of human Lck assessed as residual activity at 1 uM relative to control
[12] = biological target: Mitogen-activated protein kinase 8 (Homo sapiens) (UniProt P45983); test: Inhibition of human JNK1alpha1 assessed as residual activity at 1 uM relative to control
[13] = biological target: Macrophage colony-stimulating factor 1 receptor (Homo sapiens) (UniProt P07333); test: Inhibition of human Fms assessed as residual activity at 1 uM relative to control
[14] = biological target: Ephrin type-A receptor 4 (Homo sapiens) (UniProt P54764); test: Inhibition of human EphA4 assessed as residual activity at 1 uM relative to control
[15] = biological target: Ephrin type-A receptor 1 (Homo sapiens) (UniProt P21709); test: Inhibition of human EphA1 assessed as residual activity at 1 uM relative to control
[16] = biological target: Serine/threonine-protein kinase 17A (Homo sapiens) (UniProt Q9UEE5); test: Inhibition of human DRAK1 assessed as residual activity at 1 uM relative to control
[17] = biological target: Discoidin domain-containing receptor 2 (Homo sapiens) (UniProt Q16832); test: Inhibition of human DDR2 assessed as residual activity at 1 uM relative to control
[18] = biological target: Death-associated protein kinase 1 (Homo sapiens) (UniProt P53355); test: Inhibition of human DAPK1 assessed as residual activity at 1 uM relative to control
[19] = biological target: Proto-oncogene tyrosine-protein kinase Src (Homo sapiens) (UniProt P12931); test: Inhibition of human cSRC assessed as residual activity at 1 uM relative to control
[20] = biological target: T1, Serine/threonine-protein kinase Chk1 (Homo sapiens) (UniProt O14757); test: Inhibition of human CHK1 assessed as residual activity at 1 uM relative to control
T1 sequence (whole entry): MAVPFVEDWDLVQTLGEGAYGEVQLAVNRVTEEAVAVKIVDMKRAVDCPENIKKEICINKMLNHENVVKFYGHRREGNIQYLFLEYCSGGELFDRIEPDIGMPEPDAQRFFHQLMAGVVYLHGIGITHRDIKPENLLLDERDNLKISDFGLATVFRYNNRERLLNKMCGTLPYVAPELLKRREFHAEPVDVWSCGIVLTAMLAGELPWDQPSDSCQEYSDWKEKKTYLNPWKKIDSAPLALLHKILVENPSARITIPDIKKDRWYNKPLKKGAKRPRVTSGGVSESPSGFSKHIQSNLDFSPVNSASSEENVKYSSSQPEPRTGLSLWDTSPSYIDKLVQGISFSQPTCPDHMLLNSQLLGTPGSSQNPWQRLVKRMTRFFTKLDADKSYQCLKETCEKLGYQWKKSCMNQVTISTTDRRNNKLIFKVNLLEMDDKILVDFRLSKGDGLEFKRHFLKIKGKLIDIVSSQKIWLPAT

[21] = biological target: CDK3/Cyclin E (Homo sapiens) (UniProt P24864+Q00526); test: Inhibition of human CDK3/cyclinE assessed as residual activity at 1 uM relative to control; assay type: protein-complex assay
[22] = biological target: Calcium/calmodulin-dependent protein kinase type IV (Homo sapiens) (UniProt Q16566); test: Inhibition of human CaMK4 assessed as residual activity at 1 uM relative to control
[23] = biological target: Tyrosine-protein kinase Blk (Mus musculus) (UniProt P16277); test: Inhibition of mouse Blk assessed as residual activity at 1 uM relative to control
[24] = biological target: Vascular endothelial growth factor receptor 2 (Homo sapiens) (UniProt P35968); test: Inhibition of VEGF-R2 (unknown origin) assessed as residual activity at 10 uM relative to control
[25] = biological target: Mast/stem cell growth factor receptor Kit (Homo sapiens) (UniProt P10721); test: Inhibition of KIT (unknown origin) assessed as residual activity at 10 uM relative to control

MAP kinase-activated protein kinase 3 (Homo sapiens), sequence (Q16644 whole entry, looked up): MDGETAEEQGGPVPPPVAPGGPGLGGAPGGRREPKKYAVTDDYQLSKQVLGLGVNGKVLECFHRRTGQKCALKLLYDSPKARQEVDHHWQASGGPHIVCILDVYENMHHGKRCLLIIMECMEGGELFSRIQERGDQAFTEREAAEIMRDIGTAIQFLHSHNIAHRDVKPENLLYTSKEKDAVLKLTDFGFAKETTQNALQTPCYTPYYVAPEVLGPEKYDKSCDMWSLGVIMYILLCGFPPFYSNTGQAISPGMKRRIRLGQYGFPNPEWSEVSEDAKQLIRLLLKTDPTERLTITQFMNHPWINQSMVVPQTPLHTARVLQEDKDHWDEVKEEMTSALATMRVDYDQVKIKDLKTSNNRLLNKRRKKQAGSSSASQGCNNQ
Ribosomal protein S6 kinase alpha-5 (Homo sapiens), sequence (O75582 whole entry, looked up): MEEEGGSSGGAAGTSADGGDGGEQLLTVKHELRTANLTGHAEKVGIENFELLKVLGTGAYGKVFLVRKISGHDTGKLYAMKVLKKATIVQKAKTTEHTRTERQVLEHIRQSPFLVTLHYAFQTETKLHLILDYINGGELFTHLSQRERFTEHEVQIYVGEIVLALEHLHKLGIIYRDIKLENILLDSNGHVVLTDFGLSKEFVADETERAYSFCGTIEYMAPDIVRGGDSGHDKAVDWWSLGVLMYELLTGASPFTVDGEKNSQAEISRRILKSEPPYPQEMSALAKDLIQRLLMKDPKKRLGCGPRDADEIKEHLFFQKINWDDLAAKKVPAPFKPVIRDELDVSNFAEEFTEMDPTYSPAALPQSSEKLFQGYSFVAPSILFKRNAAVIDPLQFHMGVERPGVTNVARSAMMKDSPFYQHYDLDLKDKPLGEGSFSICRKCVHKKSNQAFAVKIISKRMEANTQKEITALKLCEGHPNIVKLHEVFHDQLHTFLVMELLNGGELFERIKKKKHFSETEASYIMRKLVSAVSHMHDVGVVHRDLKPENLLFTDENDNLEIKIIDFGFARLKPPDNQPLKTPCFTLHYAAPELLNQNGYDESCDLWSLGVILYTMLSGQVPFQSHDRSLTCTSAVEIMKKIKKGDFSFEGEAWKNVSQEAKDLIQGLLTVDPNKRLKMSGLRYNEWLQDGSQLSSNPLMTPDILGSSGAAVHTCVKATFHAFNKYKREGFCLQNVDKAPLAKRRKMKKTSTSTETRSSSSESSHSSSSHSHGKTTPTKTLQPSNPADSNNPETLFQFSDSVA
Discoidin domain-containing receptor 2 (Homo sapiens), sequence (Q16832 whole entry, the tested form may be a part): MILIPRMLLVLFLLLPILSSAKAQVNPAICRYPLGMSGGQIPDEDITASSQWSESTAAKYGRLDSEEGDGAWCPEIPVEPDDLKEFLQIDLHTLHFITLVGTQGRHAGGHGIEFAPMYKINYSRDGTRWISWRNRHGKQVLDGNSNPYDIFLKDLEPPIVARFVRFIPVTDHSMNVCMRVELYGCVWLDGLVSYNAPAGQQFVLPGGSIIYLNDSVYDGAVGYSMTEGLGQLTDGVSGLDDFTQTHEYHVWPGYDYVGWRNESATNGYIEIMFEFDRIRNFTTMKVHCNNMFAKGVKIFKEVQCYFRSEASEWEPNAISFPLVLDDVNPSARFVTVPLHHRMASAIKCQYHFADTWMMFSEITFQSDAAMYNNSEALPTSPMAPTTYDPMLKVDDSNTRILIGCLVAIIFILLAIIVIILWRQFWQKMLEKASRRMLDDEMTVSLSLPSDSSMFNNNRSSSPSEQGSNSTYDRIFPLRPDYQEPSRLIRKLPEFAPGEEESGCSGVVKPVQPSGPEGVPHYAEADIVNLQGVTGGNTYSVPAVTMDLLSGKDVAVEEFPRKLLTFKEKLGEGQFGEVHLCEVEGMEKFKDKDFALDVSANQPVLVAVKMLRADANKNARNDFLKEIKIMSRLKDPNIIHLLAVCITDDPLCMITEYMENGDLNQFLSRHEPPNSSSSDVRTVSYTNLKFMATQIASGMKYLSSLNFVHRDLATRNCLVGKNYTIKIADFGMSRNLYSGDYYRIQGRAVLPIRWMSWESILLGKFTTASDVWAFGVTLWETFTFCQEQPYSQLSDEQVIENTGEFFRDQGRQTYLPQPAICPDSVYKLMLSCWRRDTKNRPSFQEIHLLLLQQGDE
CDK3/Cyclin E (Homo sapiens), sequence (P24864 whole entry, looked up): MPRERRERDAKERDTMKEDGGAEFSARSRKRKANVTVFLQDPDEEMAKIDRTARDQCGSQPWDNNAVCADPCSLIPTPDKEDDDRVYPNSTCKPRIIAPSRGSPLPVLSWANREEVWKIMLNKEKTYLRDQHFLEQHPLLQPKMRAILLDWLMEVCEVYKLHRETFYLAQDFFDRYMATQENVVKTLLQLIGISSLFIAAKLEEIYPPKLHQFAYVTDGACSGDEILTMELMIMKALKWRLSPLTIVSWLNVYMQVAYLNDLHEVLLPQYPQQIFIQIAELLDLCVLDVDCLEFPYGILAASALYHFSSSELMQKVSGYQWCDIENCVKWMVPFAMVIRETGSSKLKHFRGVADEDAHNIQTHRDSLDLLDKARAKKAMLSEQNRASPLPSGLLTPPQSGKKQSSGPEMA
CDK3/Cyclin E (Homo sapiens), sequence (Q00526 whole entry, looked up): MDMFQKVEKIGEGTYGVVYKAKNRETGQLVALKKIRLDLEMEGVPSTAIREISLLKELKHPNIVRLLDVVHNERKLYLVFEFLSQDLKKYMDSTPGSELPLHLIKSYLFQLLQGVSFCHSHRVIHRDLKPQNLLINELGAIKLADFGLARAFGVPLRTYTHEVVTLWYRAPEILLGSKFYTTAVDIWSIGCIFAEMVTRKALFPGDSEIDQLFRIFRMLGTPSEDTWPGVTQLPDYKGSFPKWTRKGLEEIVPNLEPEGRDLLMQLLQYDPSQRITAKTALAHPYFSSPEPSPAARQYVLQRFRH
Serine/threonine-protein kinase D1 (Homo sapiens), sequence (Q15139 whole entry): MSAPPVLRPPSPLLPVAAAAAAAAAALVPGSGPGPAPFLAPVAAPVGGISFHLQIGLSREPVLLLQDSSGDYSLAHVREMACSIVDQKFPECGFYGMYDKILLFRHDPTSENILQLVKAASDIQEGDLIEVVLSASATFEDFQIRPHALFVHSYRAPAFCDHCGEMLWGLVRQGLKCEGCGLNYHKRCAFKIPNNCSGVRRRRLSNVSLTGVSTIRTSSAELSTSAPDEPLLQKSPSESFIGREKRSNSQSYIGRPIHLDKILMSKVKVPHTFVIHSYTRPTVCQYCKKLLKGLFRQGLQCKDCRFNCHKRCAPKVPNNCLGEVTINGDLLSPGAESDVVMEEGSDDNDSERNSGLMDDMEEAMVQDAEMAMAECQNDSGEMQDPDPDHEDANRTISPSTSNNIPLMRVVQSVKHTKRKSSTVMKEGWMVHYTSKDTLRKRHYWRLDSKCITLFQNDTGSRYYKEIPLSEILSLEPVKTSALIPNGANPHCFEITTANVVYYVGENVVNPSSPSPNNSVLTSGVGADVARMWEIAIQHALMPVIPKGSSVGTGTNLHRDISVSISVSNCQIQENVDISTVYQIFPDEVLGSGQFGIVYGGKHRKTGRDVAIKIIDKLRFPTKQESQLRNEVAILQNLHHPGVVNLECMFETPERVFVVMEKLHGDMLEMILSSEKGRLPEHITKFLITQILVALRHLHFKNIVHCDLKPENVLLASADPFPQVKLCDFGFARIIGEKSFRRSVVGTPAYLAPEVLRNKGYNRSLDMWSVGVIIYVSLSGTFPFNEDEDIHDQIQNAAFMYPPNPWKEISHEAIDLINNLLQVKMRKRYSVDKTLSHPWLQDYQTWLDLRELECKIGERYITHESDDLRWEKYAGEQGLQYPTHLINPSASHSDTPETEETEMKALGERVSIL
Serine/threonine-protein kinase 17A (Homo sapiens), sequence (Q9UEE5 whole entry, the tested form may be a part): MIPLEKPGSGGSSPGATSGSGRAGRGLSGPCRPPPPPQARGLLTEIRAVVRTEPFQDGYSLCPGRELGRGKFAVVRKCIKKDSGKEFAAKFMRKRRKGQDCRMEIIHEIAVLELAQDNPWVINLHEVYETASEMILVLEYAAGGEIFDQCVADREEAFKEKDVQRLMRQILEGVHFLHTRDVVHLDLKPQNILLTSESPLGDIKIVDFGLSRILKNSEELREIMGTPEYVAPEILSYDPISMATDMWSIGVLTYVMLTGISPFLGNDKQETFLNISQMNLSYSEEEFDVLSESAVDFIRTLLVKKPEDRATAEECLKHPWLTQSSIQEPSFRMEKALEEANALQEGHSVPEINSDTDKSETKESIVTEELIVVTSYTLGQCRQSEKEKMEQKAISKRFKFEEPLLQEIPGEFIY
Tyrosine-protein kinase Blk (Mus musculus), sequence (P16277 whole entry): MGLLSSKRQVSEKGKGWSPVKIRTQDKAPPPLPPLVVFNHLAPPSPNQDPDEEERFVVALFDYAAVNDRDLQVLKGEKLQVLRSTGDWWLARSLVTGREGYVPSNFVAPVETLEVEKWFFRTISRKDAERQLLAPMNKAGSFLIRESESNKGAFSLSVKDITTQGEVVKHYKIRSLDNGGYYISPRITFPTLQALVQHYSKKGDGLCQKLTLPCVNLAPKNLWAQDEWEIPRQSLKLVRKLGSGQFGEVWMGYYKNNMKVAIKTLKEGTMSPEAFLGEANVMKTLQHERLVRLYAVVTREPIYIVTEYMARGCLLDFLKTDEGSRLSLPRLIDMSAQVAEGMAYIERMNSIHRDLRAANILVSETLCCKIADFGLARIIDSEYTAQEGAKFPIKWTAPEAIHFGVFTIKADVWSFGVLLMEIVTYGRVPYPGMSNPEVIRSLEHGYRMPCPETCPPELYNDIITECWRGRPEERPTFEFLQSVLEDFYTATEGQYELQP
Dual specificity mitogen-activated protein kinase kinase 4 (Mus musculus), sequence (P47809 whole entry): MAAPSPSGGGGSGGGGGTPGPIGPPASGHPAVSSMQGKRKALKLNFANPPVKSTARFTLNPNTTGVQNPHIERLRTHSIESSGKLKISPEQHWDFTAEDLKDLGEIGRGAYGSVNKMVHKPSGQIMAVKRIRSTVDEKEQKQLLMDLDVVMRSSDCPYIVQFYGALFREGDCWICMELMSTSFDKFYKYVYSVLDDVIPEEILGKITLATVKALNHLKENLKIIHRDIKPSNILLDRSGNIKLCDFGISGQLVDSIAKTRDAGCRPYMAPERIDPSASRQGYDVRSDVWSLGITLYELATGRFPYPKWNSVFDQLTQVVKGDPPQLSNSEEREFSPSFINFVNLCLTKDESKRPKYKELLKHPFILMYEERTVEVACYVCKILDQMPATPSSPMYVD

O=C1Nc2ncccc2/C1=C1/Nc2ncccc2C1=O
GI50 (BT-549): 1.6 µM
GI50 (IGROV-1): 0.577 µM
GI50 (U-251): 1.1 µM
GI50 (SF-268): 1.62 µM
GI50 (NCI-H460): 0.307 µM
Activity [1]: 85%
GI50 (NCI-H226): 1.42 µM
GI50 (MOLT-4): 3.32 µM
Activity (MCF7): 12.87%
Activity [2]: 93%
Activity [3]: 113%
Activity [4]: 73%
Activity [5]: 78%
Activity [6]: 93%
Activity [7]: 110%
Activity [8]: 77%
Activity [9]: 107%
Activity [10]: 98%
Activity [11]: 55%
Activity [12]: 97%
Activity [13]: 91%
Activity [14]: 78%
Activity [15]: 111%
Activity [16]: 99%
Activity [17]: 119%
Activity [18]: 94%
Activity [19]: 63%
Activity [20]: 107%
Activity [21]: 74%
Activity [22]: 100%
Activity [23]: 113%
Activity [24]: 102%
Activity [25]: 73%
